Data as given in PubChem BioAssay.
Calls of active or inactive are those of the source.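 How the source made its calls, unless noted: active means inhibition above 20% together with a positive visual image hit; inconclusive means visual image hit but inhibition not above 20%; inactive means no visual image hit.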

Key:
[1] = inhibitors of TNFa-induced NFkB p65 translocation, primary screen, imaging, HUVEC, MLSMR starter and 10KST1 sets (AID 438); settings: HUVEC TNFa-induced p65 nuclear translocation; cell count: measured here: nuclei count (cytotoxicity indicator), at 2.08 µM; inhibition: at 2 µM, stronger effect = higher value, 0% TNFa-plus-vehicle, 100% no-TNFa wells;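 further: compound added about 3h40 before a 20 min TNFalpha stimulation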;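 on inhibition: signal is the nuclear over cytoplasmic p65 intensity ratio per well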
[2] = endothelial E-selectin expression blockers – imaging, HUVEC, immunofluorescence, MLSMR starter and 10KST1 sets, primary screen (AID 487;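 active means visually confirmed hit in the image check and inhibition above 20%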;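 on inhibition: signal is fraction of cell area covered by stained E-selectin grains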;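 on nuclei count: 100% = median nuclei count of all wells on the same plate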); settings: HUVEC TNFalpha-induced E-selectin immunofluorescence imaging, at 2 µM; inhibition: stronger effect = higher value; nuclei count: measured here: cell number, toxicity
[3] = Primary imaging screen for DUSP6 inhibitors that restore phospho-Erk in transfected HeLa cells, chemical complementation (AID 609;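 active means compounds giving at least 50% inhibition in the cell-based MKP-3 phosphatase rescue imaging test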;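 on inhibition: phospho-Erk level distribution per well compared with pooled transfected vehicle control wells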); settings: HeLa MKP-3 transfected, phospho-Erk imaging KS statistic, at 10 µM, cells stimulated with TPA for 15 min
[4] = target: Dual specificity protein phosphatase 6 (Homo sapiens) (UniProt Q16828); assay: as above; settings: HeLa MKP-3 transfected, phospho-Erk imaging KS statistic; at 10 µM; stronger effect = higher value; cells stimulated with TPA for 15 min
[5] = target: Voltage-gated potassium channel subunit beta-2 (Rattus norvegicus) (UniProt P62483); assay: inhibitors of rat Kvbeta2 reductase activity – biochemical, NADPH fluorescence, primary screen (AID 622;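 active means fluorescence slope higher than the sample average by over 3 SD, cut at about -0.22 in these data, passing the limit was not always enough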;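 further: slope of raw intensity against log time taken from 70 to 1610 s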); settings: recombinant KvBeta, 4-cyanobenzaldehyde reduction, at 10 µM, stronger effect = higher value
[6] = target: Voltage-gated potassium channel subunit beta-2 (Rattus norvegicus) (UniProt P62483); assay: enhancers of rat Kvbeta2 NADPH turnover – biochemical, NADPH fluorescence, primary screen (AID 623;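 active means NADPH fluorescence slope more negative than the mean of all samples by about 3 SD, 99.7% confidence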;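 further: fluorescence intensity change per second fitted from 20 to 320 s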); settings: Recombinant KvBeta, NADPH fluorescence decrease slope, 10 min; at 10 µM; stronger effect = lower value
[7] = target: Alpha-2C adrenergic receptor (Homo sapiens) (UniProt P18825); assay: compounds altering alpha2C-coupled GIRK flux – cell-based, HEK293 alpha2C/GIRK1/2, thallium flux, primary screen (AID 624;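 active means fluorescence slope after compound addition differing from the mean of all screened samples at 99.7% confidence, in either direction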;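 further: slope of fluorescence ratio to pre-addition baseline per second over 15 to 24 s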); settings: thallium flux BTC fluorescence, at 10 µM, actives lie on both sides
[8] = inhibitors of larval lipid processing in zebrafish, primary screen, whole organism, PED6 fluorescence, gall bladder and intestine (AID 686;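 active means a full or partial loss of lipid-probe fluorescence in the fish gall bladder, intestine or both, judged by eye; inactive means no fluorescence loss, or compound toxic to the fish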;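 further: larvae 5 to 7 days old with five fish per well; signal comes from phospholipase A2 cleavage of quenched PED6 carried via bile; overnight exposure to compound and PED6 before scoring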); settings: Zebrafish larvae PED6 lipid processing, fluorescence scoring; screened at 20 µM (by protocol)
How it was run: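 system = live zebrafish larvae aged 5-7 days, whole organism | probe or stimulus = ingested quenched lipid PED6 at 100 nM | doses = 20 µM single dose | timing = overnight exposure | detection = fluorescence microscopy with visual scoring of gall bladder and intestine | read-out = visual per-well fluorescence inhibition score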

[9] = loss of swimming-algae plug formation – whole organism, Chlamydomonas reinhardtii, WT vs cilia-less mutant, absorbance, 96-well, primary screen (AID 463189;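 active means inhibition at or above 50% relative to wild type and mutant plate controls; inactive means inhibition below 50%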;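 further: 0% = wild type cc124 cells in DMSO and 100% = ciliumless bld1 mutant cells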); settings: Chlamydomonas reinhardtii gravitaxis, OD600 absorbance, 2 days; at 10 µM; stronger effect = higher value
[10] = measured here: cell density z-score
[11] = measured here: nuclear c-Myc green intensity z-score
[12] = measured here: nuclear pErk red intensity z-score, stronger effect = higher value

Sequence of Alpha-2C adrenergic receptor (Homo sapiens) (P18825 whole entry, looked up): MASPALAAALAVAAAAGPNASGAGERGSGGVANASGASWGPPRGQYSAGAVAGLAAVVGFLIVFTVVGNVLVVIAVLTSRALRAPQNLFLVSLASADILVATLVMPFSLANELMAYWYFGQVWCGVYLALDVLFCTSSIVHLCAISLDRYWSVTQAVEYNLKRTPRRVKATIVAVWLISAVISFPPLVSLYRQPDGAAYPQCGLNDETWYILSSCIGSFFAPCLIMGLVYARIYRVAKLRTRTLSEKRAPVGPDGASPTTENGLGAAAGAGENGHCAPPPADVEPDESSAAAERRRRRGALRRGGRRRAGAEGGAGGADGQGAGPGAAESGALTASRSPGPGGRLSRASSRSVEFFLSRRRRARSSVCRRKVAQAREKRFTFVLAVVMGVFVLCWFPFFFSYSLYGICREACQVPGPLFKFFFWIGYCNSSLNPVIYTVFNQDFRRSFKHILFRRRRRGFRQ
Sequence of Dual specificity protein phosphatase 6 (Homo sapiens) (Q16828 whole entry, looked up): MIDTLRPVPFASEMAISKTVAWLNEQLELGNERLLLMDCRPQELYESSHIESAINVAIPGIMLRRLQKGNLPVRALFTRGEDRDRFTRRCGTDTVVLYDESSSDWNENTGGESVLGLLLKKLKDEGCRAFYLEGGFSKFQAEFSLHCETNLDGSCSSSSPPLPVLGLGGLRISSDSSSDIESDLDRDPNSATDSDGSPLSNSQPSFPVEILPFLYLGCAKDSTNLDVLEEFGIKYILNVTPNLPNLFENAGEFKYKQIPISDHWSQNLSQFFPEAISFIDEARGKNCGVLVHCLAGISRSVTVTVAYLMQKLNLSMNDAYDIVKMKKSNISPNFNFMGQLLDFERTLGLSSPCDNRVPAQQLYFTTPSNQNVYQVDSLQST
Sequence of Voltage-gated potassium channel subunit beta-2 (Rattus norvegicus) (P62483 whole entry, looked up): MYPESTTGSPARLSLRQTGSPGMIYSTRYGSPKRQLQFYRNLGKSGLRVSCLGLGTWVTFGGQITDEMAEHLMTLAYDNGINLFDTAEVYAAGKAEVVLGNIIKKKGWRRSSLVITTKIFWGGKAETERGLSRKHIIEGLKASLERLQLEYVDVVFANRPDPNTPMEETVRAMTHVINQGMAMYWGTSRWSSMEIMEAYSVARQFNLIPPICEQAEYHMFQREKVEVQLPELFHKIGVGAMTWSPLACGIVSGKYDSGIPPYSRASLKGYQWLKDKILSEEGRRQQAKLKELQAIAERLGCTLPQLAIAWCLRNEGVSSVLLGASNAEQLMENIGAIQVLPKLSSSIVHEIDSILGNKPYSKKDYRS

SMILES	cell count [1]	inhibition [1]	inhibition [2]	nuclei count [2]	z-score [3, 10]	z-score [3, 11]	z-score [3, 12]	inhibition [4]	fluorescence slope [5]	NADPH fluorescence slope [6]	slope [7]	outcome [8]	inhibition [9]
Nc1nnc(CSc2ccc(Cl)cc2)s1	605	-14% (inactive)	33.5% (inactive)	171%	0.155	-0.0933	-0.139	-7.86% (inactive)	-0.369 (inactive)	-4.8e-05 (inactive)	0.00734 (inactive)	inactive	6.7% (inactive)
COc1ccc(S(=O)(=O)N2CCC(N3CCCCC3)CC2)cc1	454	-22.7% (inactive)	-217% (inactive)	148%	0.445	-1.43	-2.35	29.3% (inactive)	-0.314 (inactive)	-2e-05 (inactive)	0.00443 (inactive)	inactive	68% (active)
CN(C)S(=O)(=O)Nc1ccc(NS(=O)(=O)N(C)C)c(S(=O)(=O)c2ccccc2)c1	341	-11.9% (inactive)	-131% (inactive)	99.4%	-0.765	0.48	-2.08	7.73% (inactive)	-0.495 (inactive)	-0.000114 (inactive)	0.00381 (inactive)	inactive	-7.02% (inactive)
COCc1[nH]nc2c1C(c1ccnc3ccccc13)C(C#N)=C(N)O2 (centres undefined)	589	-5% (inactive)	26.1% (inactive)	102%	0.598	-2.1	-0.301	29.9% (inactive)	-0.519 (inactive)	-1.8e-05 (inactive)	0.00587 (inactive)	inactive	15.7% (inactive)
CCOC(=O)c1sc2c(c1C)c(=O)c(C(=O)OCC)cn2CC	584	-4.2% (inactive)	-79% (inactive)	156%	-0.851	-0.225	0.403	7.01% (inactive)	-0.376 (inactive)	4.1e-06 (inactive)	0.00559 (inactive)	inactive	-0.239% (inactive)
COC(=O)C1C(=O)CC(C)(O)C(C(=O)OC)C1c1ccccc1F (centres undefined)	586	-1.8% (inactive)	-42.2% (inactive)	178%	-1.74	-0.438	1.61	7.83% (inactive)	-0.345 (inactive)	-3.4e-05 (inactive)	0.00488 (inactive)	inactive	-7% (inactive)
CCOC(=O)NC(O)C(=O)c1cccs1 (centres undefined)	507	-20.3% (inactive)	-205% (inactive)	153%	1.4	-0.239	-0.163	22.3% (inactive)	-0.5 (inactive)	-0.000158 (inactive)	0.00426 (inactive)	inactive	16.4% (inactive)
CSc1nnc(N(CCC#N)CCC#N)s1	351	-2.1% (inactive)	-46.6% (inactive)	91%	0.261	1.77	-1.54	17% (inactive)	-0.487 (inactive)	-9.5e-06 (inactive)	0.0048 (inactive)	inactive	29.7% (inactive)
CCOC(=O)C1CCN(c2nc3ccccc3nc2C(C#N)C(=O)NCCc2ccccc2)CC1 (centres undefined)	441	3.4% (inactive)	-167% (inactive)	184%	0.0297	0.625	-0.588	13.2% (inactive)	-0.426 (inactive)	-6.6e-05 (inactive)	0.00158 (inactive)	inactive	13.3% (inactive)
CCN1CC=C2C(C#N)=C(N)C(C#N)(C#N)[C@H](c3cccc(OC)c3OC)[C@H]2C1	560	-11.4% (inactive)	26.9% (inactive)	113%	1.15	1.25	-1.6	-3.95% (inactive)	-0.449 (inactive)	-6e-06 (inactive)	-4.3e-17 (inactive)	inactive	-15.5% (inactive)
N#Cc1c(N)sc(=S)c2c1CCCCC2	560	-3.2% (inactive)	-130% (inactive)	180%	-0.472	-0.421	0.0305	-0.608% (inactive)	-0.339 (inactive)	2.8e-06 (inactive)	0.00229 (inactive)	inactive	6.84% (inactive)
CNC(=O)Nc1cccc(NC(=O)NC)n1	351	-2.8% (inactive)	-90.3% (inactive)	164%	0.612	0.757	-1.65	11.4% (inactive)	-0.456 (inactive)	-0.000144 (inactive)	0.00525 (inactive)	inactive	-3.2% (inactive)
CNC(=O)c1ncnnc1N(C)C(=O)NCc1ccccc1	506	-21% (inactive)	-54.6% (inactive)	134%	0.229	0.0819	-1.12	-9.66% (inactive)	-0.531 (inactive)	-2.3e-05 (inactive)	0.00729 (inactive)	inactive	9.13% (inactive)
